According to ChEMBL document CHEMBL1151222, “A new lariciresinol-type butyrolactone lignan derived from hydroxymatairesinol and its identification in spruce wood” (J Nat Prod, 2004):

Experiments:
Design in all cases: dose 50 mg/kg, route oral
Details in all cases: in vivo
Rattus norvegicus [1] = test: Metabolic stability in Sprague-Dawley rat assessed as urinary excretion of hydroxymatairesinol at 50 mg/kg, po after 48 hrs; format: ADME, organism-based, Urine
Procedure, shortened: (§1)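 Five female Sprague-Dawley rats on RM1 diet received a single oral gavage of the lignan preparation in vehicle at 50 mg/kg. Individual 48 h urine was hydrolysed enzymatically, solid-phase extracted at pH 4.0 and measured by negative-ion HPLC-MS/MS MRM against calibration curves in spiked blank rat urine. Background was subtracted. Excretion is excreted molar amount per administered molar amount of that same component, reported as mean ± SD.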

Rattus norvegicus [2] = test: Metabolic stability in Sprague-Dawley rat assessed as conversion to hydroxymatairesinol level at 50 mg/kg, po after 48 hrs; format: ADME, organism-based
Procedure, shortened: (§2)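 Five female Sprague-Dawley rats were kept on RM1 diet before and during the study. A knotwood-derived lignan preparation was given once by oral gavage in vehicle at 50 mg/kg, and individual urine was collected over 48 h. Urine was enzymatically hydrolysed, solid-phase extracted at pH 4.0 and analysed by negative-mode HPLC-ESI-MS/MS MRM. Pre-dose background was subtracted. Conversion is excreted molar amount per total administered molar amount, reported as mean ± SD.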

Rattus norvegicus [3] = test: Metabolic stability in Sprague-Dawley rat assessed as conversion to allo-hydroxymatairesinol level at 50 mg/kg, po after 48 hrs; format: ADME, organism-based; procedure, shortened: as §2
Rattus norvegicus [4] = test: Metabolic stability in Sprague-Dawley rat assessed as urinary excretion of allo-hydroxymatairesinol at 50 mg/kg, po after 48 hrs; format: ADME, organism-based, Urine; procedure, shortened: as §1
Rattus norvegicus [5] = test: Metabolic stability in Sprague-Dawley rat assessed as urinary excretion of isohydroxymatairesinol at 50 mg/kg, po after 48 hrs; format: ADME, organism-based, Urine; procedure, shortened: as §1
Rattus norvegicus [6] = test: Metabolic stability in Sprague-Dawley rat assessed as conversion to isohydroxymatairesinol level at 50 mg/kg, po after 48 hrs; format: ADME, organism-based; procedure, shortened: as §2

Compound: COc1cc(C[C@H]2C(=O)OC[C@@H]2[C@H](O)c2ccc(O)c(OC)c2)ccc1O [HYDROXYMATAIRESINOL]
- Activity (Rattus norvegicus [1]): 6%
- Activity (Rattus norvegicus [2]): 1100 nmol

Compound: COc1cc(C[C@H]2C(=O)OC[C@@H]2[C@@H](O)c2ccc(O)c(OC)c2)ccc1O
- Activity (Rattus norvegicus [3]): 1400 nmol
- Activity (Rattus norvegicus [4]): 14.3%

Compound: COc1cc(C[C@H]2C(=O)O[C@H](c3ccc(O)c(OC)c3)[C@H]2CO)ccc1O [ISOHYDROXYMATAIRESINOL]
- Activity (Rattus norvegicus [5]): 5.9%
- Activity (Rattus norvegicus [6]): 39 nmol
